Source: ChEMBL document CHEMBL4715736, “Identification of anticancer agents based on the thieno[2,3-b]pyridine and 1H-pyrazole molecular scaffolds” (2016)

System: SNB-19
Assay: Growth inhibition of human SNB-19 cells assessed as cell growth at 10 uM incubated for 48 hrs by sulforhodamine B assay relative to control
Assay type: functional
Conditions: read-out: Activity
How it was run: (§1)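 Run by the NCI Developmental Therapeutics Program as part of its 60-line human tumour panel. Each compound tested at a single 10 µM dose. Growth expressed as % relative to untreated control cells (100%).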

Row | SMILES | growth at 10 µM [%]
1 | O=S(=O)(c1ccc(Br)cc1)n1ccc(-c2ccc(OCCCF)cc2)n1 | 95.5
2 | Cc1ccc(S(=O)(=O)n2ccc(-c3ccc(OCCCF)cc3)n2)cc1 | 91.7

System: OVCAR-8
Assay: Growth inhibition of human OVCAR-8 cells assessed as cell growth at 10 uM incubated for 48 hrs by sulforhodamine B assay relative to control
Assay type: functional
Conditions: read-out: Activity
How it was run: as §1

Row | SMILES | growth at 10 µM [%]
3 | O=S(=O)(c1ccc(Br)cc1)n1ccc(-c2ccc(OCCCF)cc2)n1 | 95.1
4 | Cc1ccc(S(=O)(=O)n2ccc(-c3ccc(OCCCF)cc3)n2)cc1 | 87.7

System: OVCAR-4
Assay: Growth inhibition of human OVCAR-4 cells assessed as cell growth at 10 uM incubated for 48 hrs by sulforhodamine B assay relative to control
Assay type: functional
Conditions: read-out: Activity
How it was run: as §1

Row | SMILES | growth at 10 µM [%]
5 | O=S(=O)(c1ccc(Br)cc1)n1ccc(-c2ccc(OCCCF)cc2)n1 | 71.1
6 | Cc1ccc(S(=O)(=O)n2ccc(-c3ccc(OCCCF)cc3)n2)cc1 | 73.2

System: SF-268
Assay: Growth inhibition of human SF-268 cells assessed as cell growth at 10 uM incubated for 48 hrs by sulforhodamine B assay relative to control
Assay type: functional
Conditions: read-out: Activity
How it was run: as §1

Row | SMILES | growth at 10 µM [%]
7 | O=S(=O)(c1ccc(Br)cc1)n1ccc(-c2ccc(OCCCF)cc2)n1 | 98.5
8 | Cc1ccc(S(=O)(=O)n2ccc(-c3ccc(OCCCF)cc3)n2)cc1 | 103

System: T47D
Assay: Growth inhibition of human T47D cells assessed as cell growth at 10 uM incubated for 48 hrs by sulforhodamine B assay relative to control
Assay type: functional
Conditions: read-out: Activity
How it was run: as §1

Row | SMILES | growth at 10 µM [%]
9 | O=S(=O)(c1ccc(Br)cc1)n1ccc(-c2ccc(OCCCF)cc2)n1 | 72.6
10 | Cc1ccc(S(=O)(=O)n2ccc(-c3ccc(OCCCF)cc3)n2)cc1 | 72.9

System: DU-145
Assay: Growth inhibition of human DU-145 cells assessed as cell growth at 10 uM incubated for 48 hrs by sulforhodamine B assay relative to control
Assay type: functional
Conditions: read-out: Activity
How it was run: (§2)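 NCI Developmental Therapeutics Program NCI60 panel. Compounds that were active in the 10 µM one-dose screen went on to dose–response testing. Growth at each concentration is expressed relative to untreated control (100%). GI50 (concentration giving 50% of maximal inhibition of proliferation) and TGI (concentration giving total growth inhibition) were derived from the curves.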

Row | SMILES | growth at 10 µM [%]
11 | O=S(=O)(c1ccc(Br)cc1)n1ccc(-c2ccc(OCCCF)cc2)n1 | 102
12 | Cc1ccc(S(=O)(=O)n2ccc(-c3ccc(OCCCF)cc3)n2)cc1 | 99.3

System: COLO 205
Assay: Growth inhibition of human COLO 205 cells assessed as cell growth at 10 uM incubated for 48 hrs by sulforhodamine B assay relative to control
Assay type: functional
Conditions: read-out: Activity
How it was run: as §2

Row | SMILES | growth at 10 µM [%]
13 | O=S(=O)(c1ccc(Br)cc1)n1ccc(-c2ccc(OCCCF)cc2)n1 | 102
14 | Cc1ccc(S(=O)(=O)n2ccc(-c3ccc(OCCCF)cc3)n2)cc1 | 101

System: LOX IMVI
Assay: Growth inhibition of human LOX IMVI cells assessed as cell growth at 10 uM incubated for 48 hrs by sulforhodamine B assay relative to control
Assay type: functional
Conditions: read-out: Activity
How it was run: (§3)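 Submitted to the NCI Developmental Therapeutics Program for the NCI60 human tumour cell line panel. First screen at a single 10 µM concentration. Read-out is growth relative to untreated control cells set at 100%.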

Row | SMILES | growth at 10 µM [%]
15 | O=S(=O)(c1ccc(Br)cc1)n1ccc(-c2ccc(OCCCF)cc2)n1 | 100
16 | Cc1ccc(S(=O)(=O)n2ccc(-c3ccc(OCCCF)cc3)n2)cc1 | 92.5

System: CAKI-1
Assay: Growth inhibition of human CAKI-1 cells assessed as cell growth at 10 uM incubated for 48 hrs by sulforhodamine B assay relative to control
Assay type: functional
Conditions: read-out: Activity
How it was run: as §2

Row | SMILES | growth at 10 µM [%]
17 | O=S(=O)(c1ccc(Br)cc1)n1ccc(-c2ccc(OCCCF)cc2)n1 | 79.3
18 | Cc1ccc(S(=O)(=O)n2ccc(-c3ccc(OCCCF)cc3)n2)cc1 | 63.8

System: TK-10
Assay: Growth inhibition of human TK-10 cells assessed as cell growth at 10 uM incubated for 48 hrs by sulforhodamine B assay relative to control
Assay type: functional
Conditions: read-out: Activity
How it was run: as §1

Row | SMILES | growth at 10 µM [%]
19 | O=S(=O)(c1ccc(Br)cc1)n1ccc(-c2ccc(OCCCF)cc2)n1 | 70.8
20 | Cc1ccc(S(=O)(=O)n2ccc(-c3ccc(OCCCF)cc3)n2)cc1 | 62.8

System: SK-OV-3
Assay: Growth inhibition of human SK-OV-3 cells assessed as cell growth at 10 uM incubated for 48 hrs by sulforhodamine B assay relative to control
Assay type: functional
Conditions: read-out: Activity
How it was run: as §1

Row | SMILES | growth at 10 µM [%]
21 | O=S(=O)(c1ccc(Br)cc1)n1ccc(-c2ccc(OCCCF)cc2)n1 | 106
22 | Cc1ccc(S(=O)(=O)n2ccc(-c3ccc(OCCCF)cc3)n2)cc1 | 107

System: HT-29
Assay: Growth inhibition of human HT-29 cells assessed as cell growth at 10 uM incubated for 48 hrs by sulforhodamine B assay relative to control
Assay type: functional
Conditions: read-out: Activity
How it was run: as §3

Row | SMILES | growth at 10 µM [%]
23 | O=S(=O)(c1ccc(Br)cc1)n1ccc(-c2ccc(OCCCF)cc2)n1 | 89.4
24 | Cc1ccc(S(=O)(=O)n2ccc(-c3ccc(OCCCF)cc3)n2)cc1 | 86.4

System: SW-620
Assay: Growth inhibition of human SW-620 cells assessed as cell growth at 10 uM incubated for 48 hrs by sulforhodamine B assay relative to control
Assay type: functional
Conditions: read-out: Activity
How it was run: as §1

Row | SMILES | growth at 10 µM [%]
25 | O=S(=O)(c1ccc(Br)cc1)n1ccc(-c2ccc(OCCCF)cc2)n1 | 107
26 | Cc1ccc(S(=O)(=O)n2ccc(-c3ccc(OCCCF)cc3)n2)cc1 | 103

System: MDA-MB-231
Assay: Growth inhibition of human MDA-MB-231 cells assessed as cell growth at 10 uM incubated for 48 hrs by sulforhodamine B assay relative to control
Assay type: functional
Conditions: read-out: Activity
How it was run: as §3

Row | SMILES | growth at 10 µM [%]
27 | O=S(=O)(c1ccc(Br)cc1)n1ccc(-c2ccc(OCCCF)cc2)n1 | 101
28 | Cc1ccc(S(=O)(=O)n2ccc(-c3ccc(OCCCF)cc3)n2)cc1 | 93.9

System: HCC 2998
Assay: Growth inhibition of human HCC 2998 cells assessed as cell growth at 10 uM incubated for 48 hrs by sulforhodamine B assay relative to control
Assay type: functional
Conditions: read-out: Activity
How it was run: as §2

Row | SMILES | growth at 10 µM [%]
29 | O=S(=O)(c1ccc(Br)cc1)n1ccc(-c2ccc(OCCCF)cc2)n1 | 90.3
30 | Cc1ccc(S(=O)(=O)n2ccc(-c3ccc(OCCCF)cc3)n2)cc1 | 93.9

System: 786-0
Assay: Growth inhibition of human 786-0 cells assessed as cell growth at 10 uM incubated for 48 hrs by sulforhodamine B assay relative to control
Assay type: functional
Conditions: read-out: Activity
How it was run: as §2

Row | SMILES | growth at 10 µM [%]
31 | O=S(=O)(c1ccc(Br)cc1)n1ccc(-c2ccc(OCCCF)cc2)n1 | 85.3
32 | Cc1ccc(S(=O)(=O)n2ccc(-c3ccc(OCCCF)cc3)n2)cc1 | 89.6

System: MCF7
Assay: Growth inhibition of human MCF7 cells assessed as cell growth at 10 uM incubated for 48 hrs by sulforhodamine B assay relative to control
Assay type: functional
Conditions: read-out: Activity
How it was run: as §3

Row | SMILES | growth at 10 µM [%]
33 | O=S(=O)(c1ccc(Br)cc1)n1ccc(-c2ccc(OCCCF)cc2)n1 | 75.6
34 | Cc1ccc(S(=O)(=O)n2ccc(-c3ccc(OCCCF)cc3)n2)cc1 | 78.3

System: RPMI-8226
Assay: Growth inhibition of human RPMI-8226 cells assessed as cell growth at 10 uM incubated for 48 hrs by sulforhodamine B assay relative to control
Assay type: functional
Conditions: read-out: Activity
How it was run: as §1

Row | SMILES | growth at 10 µM [%]
35 | O=S(=O)(c1ccc(Br)cc1)n1ccc(-c2ccc(OCCCF)cc2)n1 | 77.1
36 | Cc1ccc(S(=O)(=O)n2ccc(-c3ccc(OCCCF)cc3)n2)cc1 | 72.8

System: SK-MEL-2
Assay: Growth inhibition of human SK-MEL-2 cells assessed as cell growth at 10 uM incubated for 48 hrs by sulforhodamine B assay relative to control
Assay type: functional
Conditions: read-out: Activity
How it was run: as §1

Row | SMILES | growth at 10 µM [%]
37 | O=S(=O)(c1ccc(Br)cc1)n1ccc(-c2ccc(OCCCF)cc2)n1 | 96.4
38 | Cc1ccc(S(=O)(=O)n2ccc(-c3ccc(OCCCF)cc3)n2)cc1 | 87.2

System: NCI-H522
Assay: Growth inhibition of human NCI-H522 cells assessed as cell growth at 10 uM incubated for 48 hrs by sulforhodamine B assay relative to control
Assay type: functional
Conditions: read-out: Activity
How it was run: as §3

Row | SMILES | growth at 10 µM [%]
39 | O=S(=O)(c1ccc(Br)cc1)n1ccc(-c2ccc(OCCCF)cc2)n1 | 79.4
40 | Cc1ccc(S(=O)(=O)n2ccc(-c3ccc(OCCCF)cc3)n2)cc1 | 69.5

System: BT-549
Assay: Growth inhibition of human BT-549 cells assessed as cell growth at 10 uM incubated for 48 hrs by sulforhodamine B assay relative to control
Assay type: functional
Conditions: read-out: Activity
How it was run: (§4)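 NCI Developmental Therapeutics Program NCI60 human tumour cell line panel, one-dose primary screen with every compound at 10 µM. Growth is expressed as % of untreated control cells (100%).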

Row | SMILES | growth at 10 µM [%]
41 | O=S(=O)(c1ccc(Br)cc1)n1ccc(-c2ccc(OCCCF)cc2)n1 | 110
42 | Cc1ccc(S(=O)(=O)n2ccc(-c3ccc(OCCCF)cc3)n2)cc1 | 99.9

System: NCI-H23
Assay: Growth inhibition of human NCI-H23 cells assessed as cell growth at 10 uM incubated for 48 hrs by sulforhodamine B assay relative to control
Assay type: functional
Conditions: read-out: Activity
How it was run: as §3

Row | SMILES | growth at 10 µM [%]
43 | O=S(=O)(c1ccc(Br)cc1)n1ccc(-c2ccc(OCCCF)cc2)n1 | 80.3
44 | Cc1ccc(S(=O)(=O)n2ccc(-c3ccc(OCCCF)cc3)n2)cc1 | 78.7

System: K562
Assay: Growth inhibition of human K562 cells assessed as cell growth at 10 uM incubated for 48 hrs by sulforhodamine B assay relative to control
Assay type: functional
Conditions: read-out: Activity
How it was run: as §3

Row | SMILES | growth at 10 µM [%]
45 | O=S(=O)(c1ccc(Br)cc1)n1ccc(-c2ccc(OCCCF)cc2)n1 | 55.6
46 | Cc1ccc(S(=O)(=O)n2ccc(-c3ccc(OCCCF)cc3)n2)cc1 | 55.4

System: ACHN
Assay: Growth inhibition of human ACHN cells assessed as cell growth at 10 uM incubated for 48 hrs by sulforhodamine B assay relative to control
Assay type: functional
Conditions: read-out: Activity
How it was run: as §4

Row | SMILES | growth at 10 µM [%]
47 | O=S(=O)(c1ccc(Br)cc1)n1ccc(-c2ccc(OCCCF)cc2)n1 | 94.1
48 | Cc1ccc(S(=O)(=O)n2ccc(-c3ccc(OCCCF)cc3)n2)cc1 | 97.4

System: SR
Assay: Growth inhibition of human SR cells assessed as cell growth at 10 uM incubated for 48 hrs by sulforhodamine B assay relative to control
Assay type: functional
Conditions: read-out: Activity
How it was run: as §1

Row | SMILES | growth at 10 µM [%]
49 | O=S(=O)(c1ccc(Br)cc1)n1ccc(-c2ccc(OCCCF)cc2)n1 | 75.2
50 | Cc1ccc(S(=O)(=O)n2ccc(-c3ccc(OCCCF)cc3)n2)cc1 | 67.4
